Columns and labels:
[1] = system: Rattus norvegicus; test: Inhibition of apomorphine-induced aggression in male rats after intraperitoneal administration of 25 mg/kg of compound; type: functional; settings: ip
Procedure, shortened: (§1)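 Male rats received a single screening dose, given in water or 0.5% methylcellulose as a solution or fine dispersion. Apomorphine-induced fighting in paired animals was observed starting 1 h after dosing, with five pairs per dose. The value is percent inhibition of fighting time at that dose. Stereotyped behavior was recorded during the fighting observation.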

[2] = system: Rattus norvegicus; test: Ability of intraperitoneally administered compound to antagonise apomorphine-induced aggression in male rats.; type: functional
Procedure, shortened: (§2)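 Male rats were dosed ip or orally as solutions or fine dispersions in water or 0.5% methylcellulose. Apomorphine-induced fighting between paired animals was scored 1 h after dosing, and stereotyped behavior was noted. Five pairs were used per dose. ED50 is the dose that cut fighting time by 50%, estimated approximately from two or three bracketing doses, and has no standard error.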

[3] = system: Rattus norvegicus; test: Antagonists of apomorphine-induced aggression in male rats, administered perorally; type: functional; procedure, shortened: as §2
[4] = system: Rattus norvegicus; test: Inhibition of apomorphine-induced aggression in male rats after peroral administration of 25 mg/kg of compound; type: functional; settings: route oral; procedure, shortened: as §1
[5] = system: Rattus norvegicus; test: Ability of intraperitoneally administered compound (25 mg/kg) to antagonise apomorphine-induced aggression in male rats; d indicates toxic at 25 mg/Kg; type: functional, organism-based
[6] = system: Rattus norvegicus; test: Compounds were tested for their ability to antagonise apomorphine-induced aggression in male rats. compound was administered perorally.; type: functional; settings: po; procedure, shortened: as §2
[7] = Rattus norvegicus, ip, read-out: ED50
[8] = Rattus norvegicus, po, read-out: ED50

| SMILES | ED50 [2, 7] [mg/kg] | ED50 [3, 8] [mg/kg] | also measured |
| --- | --- | --- | --- |
| CCCNc1ncnc2c1ncn2CC1CC1 |  |  | inhibition in vivo at 25 mg/kg [1]: 0% |
| CCN(CC)c1ncnc2c1ncn2CC1CC1 |  |  | inhibition in vivo at 25 mg/kg [1]: 0% |
| c1nc(NCC2CC2)c2ncn(CC3CC3)c2n1 |  |  | inhibition in vivo at 25 mg/kg [1]: 28% |
| CCCCCn1cnc2c(N(C)C)ncnc21 |  |  | inhibition in vivo at 25 mg/kg [1]: 0% |
| c1nc(NC2CC2)c2ncn(CC3CCCC3)c2n1 | 15 |  |  |
| CCCOc1nc(NC2CC2)c2ncn(CC3CC3)c2n1 | 2.5 | 2.5 |  |
| O=CN(c1ncnc2c1ncn2C1CCC1)C1CC1 | 20 |  | inhibition in vivo at 25 mg/kg [4]: 0% |
| CSc1nc(NC2CC2)c2ncn(CC3CC3)c2n1 | 5 |  |  |
| CC(C)n1cnc2c(NC3CC3)ncnc21 | 4 | 30 |  |
| CN(C)c1ncnc2c1ncn2Cc1cccc(C#N)c1 | 13 |  |  |
| CC(=O)N(c1ncnc2c1ncn2C1CC1)C1CC1 |  |  | inhibition in vivo at 25 mg/kg [1]: 22% |
| CCOc1nc(NC2CC2)c2ncn(CC3CC3)c2n1 | 0.8 | 4 |  |
| CN(C)c1ncnc2c1ncn2Cc1ccccc1 | 15 | 52 |  |
| CN(C)c1ncnc2c1ncn2Cc1cccc(Cl)c1 | 50 |  |  |
| Nc1ncnc2c1ncn2CC1CC1 | 20 |  |  |
| CC(C)N(C)c1ncnc2c1ncn2CC1CC1 |  |  | inhibition in vivo at 25 mg/kg [1]: 32% |
| CC(C1CC1)n1cnc2c(NC3CC3)ncnc21 (stereo in doubt; 61) |  |  | ED50 [3]: >25 mg/kg; ED50 [2]: 12.5 mg/kg |
| CN(C)c1ncnc2c1ncn2C |  |  | inhibition in vivo at 25 mg/kg [1]: 30% |
| c1nc(NC2CC2)c2ncn(C3CCC3)c2n1 | 19 |  |  |
| Clc1nc(NC2CC2)c2ncn(CC3CC3)c2n1 | 2.5 | 4 |  |
| c1nc(N2CCC2)c2ncn(CC3CC3)c2n1 |  |  | inhibition in vivo at 25 mg/kg [1]: 30% |
| CN(C)c1ncnc2c1ncn2CC1CCC1 | 8 |  |  |
| CN(c1ncnc2c1ncn2C1CC1)C1CC1 | 4.5 | 12.5 |  |
| CC(C)(C)Nc1ncnc2c1ncn2CC1CC1 |  |  | inhibition in vivo at 25 mg/kg [1]: 0% |

| SMILES | ED50 [2, 7] [mg/kg] | ED50 [3, 8] [mg/kg] | also measured |
| --- | --- | --- | --- |
| CCN(c1ncnc2c1ncn2CC1CC1)C1CC1 | 20 |  |  |
| c1nc(NC2CC2)c2ncn(C3CCCC3)c2n1 |  |  | ED50 [5]: Toxic |
| CN(C)c1ncnc2c1ncn2Cc1cccc(N)c1 | 23 | 58 |  |
| COc1nc(NC2CC2)c2ncn(CC3CC3)c2n1 |  |  | ED50 [6]: 3.7 mg/kg |
| CN(C)c1ncnc2c1ncn2C1CCCCCC1 |  |  | inhibition in vivo at 25 mg/kg [1]: 0% |
| c1nc(NC2CC2)c2ncn(C3CC3)c2n1 | 4.5 | 20 |  |
| Nc1nc(NC2CC2)c2ncn(CC3CC3)c2n1 | 9 |  | inhibition in vivo at 25 mg/kg [4]: 26% |
| CN(c1ncnc2c1ncn2CC1CC1)C1CC1 | 7.5 | 35 |  |
| CN(C)c1ncnc2c1ncn2C1CCCC1 |  |  | inhibition in vivo at 25 mg/kg [1]: 27% |
| O=CN(c1ncnc2c1ncn2C1CC1)C1CC1 | 2.4 | 7.4 |  |
| c1nc(N2CCCCC2)c2ncn(CC3CC3)c2n1 |  |  | inhibition in vivo at 25 mg/kg [1]: 28% |
| CCCCn1cnc2c(NC3CC3)ncnc21 | 18 |  |  |
| c1ccc(Nc2ncnc3c2ncn3CC2CC2)cc1 |  |  | inhibition in vivo at 25 mg/kg [1]: 0% |
| CN(C)c1ncnc2c1ncn2CC1CC1 | 4.5 | 17 |  |
| CCn1cnc2c(N(C)C)ncnc21 | 15 |  |  |
| CCCn1cnc2c(N(C)C)ncnc21 | 14 | 15 |  |
| CC(C1CC1)n1cnc2c(NC3CC3)ncnc21 (stereo in doubt; 60) |  |  | ED50 [3]: 9 mg/kg; ED50 [2]: 2 mg/kg |
| c1nc(NC2CC2)c2ncn(CC3CCC3)c2n1 | 10 | 44 |  |
| CN(C)c1ncnc2c1ncn2Cc1ccc(N)cc1 | 17 |  |  |
| c1nc(NC2CC2)c2ncn(CC3CC3)c2n1 | 4 | 12 |  |
| CNc1ncnc2c1ncn2CC1CC1 | 12 |  | inhibition in vivo at 25 mg/kg [4]: 38% |
| CC(C)n1cnc2c(N(C)C)ncnc21 | 11 | 15 |  |
| CC(C1CC1)n1cnc2c(N(C=O)C3CC3)ncnc21 (stereo not drawn) | 2.5 | 7.5 |  |
| CCNc1ncnc2c1ncn2CC1CC1 | 22 |  |  |

| SMILES | ED50 [2, 7] [mg/kg] | ED50 [3, 8] [mg/kg] | also measured |
| --- | --- | --- | --- |
| CN(C)c1ncnc2c1ncn2C1CC1 | 9 | 25 |  |
| CN(C)c1ncnc2c1ncn2Cc1cccc(NC(=O)C(N)Cc2ccccc2)c1 (stereo not drawn) | 27 | 96 |  |
| CN(C)c1ncnc2c1ncn2C1CCCCC1 |  |  | inhibition in vivo at 25 mg/kg [1]: 70% |
| CSCn1cnc2c(NC3CC3)ncnc21 | 23 |  |  |
| CCCCn1cnc2c(N(C)C)ncnc21 | 10 |  |  |
| CC(C)Cn1cnc2c(N(C)C)ncnc21 | 5 | 22 |  |
| c1nc(NC2CCC2)c2ncn(CC3CC3)c2n1 |  |  | inhibition in vivo at 25 mg/kg [1]: 0% |
| CN(C)c1ncnc2c1ncn2Cc1ccc(O)cc1 |  |  | inhibition in vivo at 25 mg/kg [1]: 0% |
| CCC(C)n1cnc2c(N(C)C)ncnc21 (stereo not drawn) | 14 |  |  |
| CCCn1cnc2c(NC3CC3)ncnc21 | 6 |  |  |
| CCN(C)c1ncnc2c1ncn2CC1CC1 | 12.5 |  |  |
| CN(C)c1ncnc2c1ncn2C1CCC1 | 11 | 26 |  |
| O=CN(c1ncnc2c1ncn2CC1CC1)C1CC1 | 8 | 30 |  |
| O=CN(c1ncnc2c1ncn2CC1CCC1)C1CC1 | 7 |  |  |
| COc1ccc(Cn2cnc3c(N(C)C)ncnc32)cc1 | 58 |  |  |
| CC(C)Cn1cnc2c(NC3CC3)ncnc21 | 10 |  | inhibition in vivo at 25 mg/kg [4]: 0% |
| CC(C1CC1)n1cnc2c(NC3CC3)ncnc21 (stereo in doubt; 59) |  |  | ED50 [3]: 25 mg/kg; ED50 [2]: 4.5 mg/kg |
| CCC(C)n1cnc2c(NC3CC3)ncnc21 (stereo not drawn) | 13.5 |  |  |
| CCNc1nc(NC2CC2)c2ncn(CC3CC3)c2n1 | 9 |  | ED50 [6]: 11 mg/kg |
| CNc1nc(NC2CC2)c2ncn(CC3CC3)c2n1 | 3 | 12.5 |  |
| FC(F)(F)c1nc(NC2CC2)c2ncn(CC3CC3)c2n1 | 0.9 | 2 |  |
| CN(C)c1ncnc2c1ncn2Cc1ccccc1[N+](=O)[O-] |  |  | inhibition in vivo at 25 mg/kg [1]: 0% |
| CN(C)c1ncnc2c1ncn2CC1CCCCC1 |  |  | inhibition in vivo at 25 mg/kg [1]: 0% |
| CN(C)c1ncnc2c1ncn2Cc1ccccc1F | 37 |  |  |
